ChEMBL document CHEMBL4014306, “Pyrazolopyrimidines as Potent Stimulators for Transient Receptor Potential Canonical 3/6/7 Channels” (J Med Chem, 2017)
Activity calls are given as the source filed them. The rule behind the calls is not given here.

What was measured:
Type in all cases: cell-based
[1] = molecular target: T1, Short transient receptor potential channel 3 (Homo sapiens) (UniProt Q13507); assay: Agonist activity at human TRPC3 expressed in HEK293 cells assessed as increase in intracellular calcium level measured for 2.5 mins by Fluo-8-AM dye based fluorescence assay
T1 sequence (whole entry): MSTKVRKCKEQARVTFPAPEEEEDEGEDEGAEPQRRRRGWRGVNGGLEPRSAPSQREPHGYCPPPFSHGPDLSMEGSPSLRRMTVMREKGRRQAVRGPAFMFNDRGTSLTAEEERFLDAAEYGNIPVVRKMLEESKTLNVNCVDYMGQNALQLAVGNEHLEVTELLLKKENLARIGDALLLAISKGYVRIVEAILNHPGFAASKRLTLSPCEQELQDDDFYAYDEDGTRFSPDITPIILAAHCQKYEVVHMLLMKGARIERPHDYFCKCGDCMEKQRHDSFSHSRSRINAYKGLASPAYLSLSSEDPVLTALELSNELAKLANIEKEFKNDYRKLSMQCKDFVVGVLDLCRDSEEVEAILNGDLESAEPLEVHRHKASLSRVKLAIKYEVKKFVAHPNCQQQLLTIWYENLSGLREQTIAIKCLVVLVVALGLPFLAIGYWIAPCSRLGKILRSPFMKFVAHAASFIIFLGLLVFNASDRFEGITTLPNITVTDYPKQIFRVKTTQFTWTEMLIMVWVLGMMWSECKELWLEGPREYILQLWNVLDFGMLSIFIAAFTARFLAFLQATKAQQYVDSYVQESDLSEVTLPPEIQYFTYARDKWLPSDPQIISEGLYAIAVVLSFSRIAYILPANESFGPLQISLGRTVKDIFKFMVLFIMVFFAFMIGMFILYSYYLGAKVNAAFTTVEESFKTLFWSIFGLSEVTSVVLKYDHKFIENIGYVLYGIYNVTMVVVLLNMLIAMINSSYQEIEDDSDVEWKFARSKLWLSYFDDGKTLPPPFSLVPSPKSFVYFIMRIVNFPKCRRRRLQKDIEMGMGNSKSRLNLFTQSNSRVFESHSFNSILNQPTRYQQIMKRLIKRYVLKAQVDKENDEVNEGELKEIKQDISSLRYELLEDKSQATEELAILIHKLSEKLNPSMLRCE
Method in brief: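 HEK293 cells stably expressing human TRPC3, run on a FlexStation at 32 °C. Loaded with FMP dye, or Fluo-type Ca2+ dye with 2 mM probenecid. Extracellular NaCl/HEPES saline, pH 7.4, with 2 mM Ca2+ (standard) or 0.5 mM Ca2+. Read as F/F0. In 0.5 mM Ca2+, FMP EC50 from a Hill fit, n = 6.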

[2] = system: HEK293; assay: Induction of membrane potential depolarization in HEK293 cells measured for 2.5 mins by FLIPR assay; conditions: human, hek293, 2.5 min
Method in brief: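 Parental HEK293 cells on a FlexStation at 32 °C, loaded with Fluo4-AM or FMP dye, in 2 mM Ca2+ extracellular saline, pH 7.4. Compound added and fluorescence read as F/F0.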

[3] = molecular target: T1, Short transient receptor potential channel 3 (Homo sapiens); assay: Agonist activity at human TRPC3 expressed in HEK293 cells assessed as induction of channel current at 10 uM measured for 2.5 mins in presence of 0.5 mM Ca2+ by whole cell patch-clamp method
Method in brief: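 Whole-cell recording of human TRPC3 HEK293 cells in bath with 0.5 mM Ca2+. Pipette had 400 nM free Ca2+ buffered by BAPTA. Ramps +100 to −100 mV every 1 s. Compound at 10 μM applied by perfusion; I–V compared against basal.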

[4] = molecular target: T2, Short transient receptor potential channel 3 (Rattus norvegicus) (UniProt Q9JMI9); assay: Agonist activity at TRPC3 in rat primary glomerular mesangial cells assessed as increase in intracellular calcium level at 1 uM by Fluo4-AM dye-based fluorescence assay
T2 sequence (whole entry): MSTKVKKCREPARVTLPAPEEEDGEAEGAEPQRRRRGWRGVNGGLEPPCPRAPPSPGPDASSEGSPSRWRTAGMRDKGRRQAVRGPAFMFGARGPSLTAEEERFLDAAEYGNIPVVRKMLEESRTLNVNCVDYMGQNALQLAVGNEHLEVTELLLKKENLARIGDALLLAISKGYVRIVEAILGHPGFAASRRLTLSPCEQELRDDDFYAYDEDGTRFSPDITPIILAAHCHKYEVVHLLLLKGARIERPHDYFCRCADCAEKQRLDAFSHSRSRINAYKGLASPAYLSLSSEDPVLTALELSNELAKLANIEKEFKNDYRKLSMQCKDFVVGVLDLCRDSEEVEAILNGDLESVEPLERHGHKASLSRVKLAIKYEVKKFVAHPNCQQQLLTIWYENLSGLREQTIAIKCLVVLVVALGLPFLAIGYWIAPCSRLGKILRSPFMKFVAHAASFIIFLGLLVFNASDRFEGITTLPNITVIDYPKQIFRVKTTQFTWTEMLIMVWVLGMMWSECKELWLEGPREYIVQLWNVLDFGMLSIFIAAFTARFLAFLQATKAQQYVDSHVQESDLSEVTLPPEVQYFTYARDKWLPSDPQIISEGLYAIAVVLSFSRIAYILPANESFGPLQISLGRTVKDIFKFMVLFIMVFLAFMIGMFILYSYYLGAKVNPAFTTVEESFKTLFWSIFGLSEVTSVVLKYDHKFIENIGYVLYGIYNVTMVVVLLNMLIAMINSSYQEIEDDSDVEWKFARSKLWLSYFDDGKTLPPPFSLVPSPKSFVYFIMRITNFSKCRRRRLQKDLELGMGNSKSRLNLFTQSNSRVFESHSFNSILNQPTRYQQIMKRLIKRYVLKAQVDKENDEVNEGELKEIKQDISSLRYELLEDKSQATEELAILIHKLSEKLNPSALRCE
Method in brief: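 Rat glomerular mesangial cells, isolated by graded sieving from male Sprague–Dawley rats, collagenase-digested, cultured in RPMI 1640 with 17% FBS. Grown overnight on coverslips, then loaded with 10 μM Fluo4-AM and 0.02% pluronic F-127 for 1 h at 37 °C in 1 mM Ca2+ saline, pH 7.4. Compound at 1 μM. Confocal imaging, ex 488/em 515 nm, read as F/F0. For the 2-APB condition, 30 μM 2-APB for 2 min beforehand and kept during compound application.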

[5] = molecular target: Transient receptor potential cation channel subfamily A member 1 (Homo sapiens) (UniProt O75762); assay: Inhibition of human TRPA1 expressed in HEK293 cells assessed as decrease in flufenamic acid-evoked increase in intracellular calcium level at 22 uM preincubated for 2 mins followed by flufenamic acid addition measured for 2.5 mins by Fluo8-AM dye-based fluorescence assay relative to control
Sequence of Transient receptor potential cation channel subfamily A member 1 (Homo sapiens) (O75762 whole entry): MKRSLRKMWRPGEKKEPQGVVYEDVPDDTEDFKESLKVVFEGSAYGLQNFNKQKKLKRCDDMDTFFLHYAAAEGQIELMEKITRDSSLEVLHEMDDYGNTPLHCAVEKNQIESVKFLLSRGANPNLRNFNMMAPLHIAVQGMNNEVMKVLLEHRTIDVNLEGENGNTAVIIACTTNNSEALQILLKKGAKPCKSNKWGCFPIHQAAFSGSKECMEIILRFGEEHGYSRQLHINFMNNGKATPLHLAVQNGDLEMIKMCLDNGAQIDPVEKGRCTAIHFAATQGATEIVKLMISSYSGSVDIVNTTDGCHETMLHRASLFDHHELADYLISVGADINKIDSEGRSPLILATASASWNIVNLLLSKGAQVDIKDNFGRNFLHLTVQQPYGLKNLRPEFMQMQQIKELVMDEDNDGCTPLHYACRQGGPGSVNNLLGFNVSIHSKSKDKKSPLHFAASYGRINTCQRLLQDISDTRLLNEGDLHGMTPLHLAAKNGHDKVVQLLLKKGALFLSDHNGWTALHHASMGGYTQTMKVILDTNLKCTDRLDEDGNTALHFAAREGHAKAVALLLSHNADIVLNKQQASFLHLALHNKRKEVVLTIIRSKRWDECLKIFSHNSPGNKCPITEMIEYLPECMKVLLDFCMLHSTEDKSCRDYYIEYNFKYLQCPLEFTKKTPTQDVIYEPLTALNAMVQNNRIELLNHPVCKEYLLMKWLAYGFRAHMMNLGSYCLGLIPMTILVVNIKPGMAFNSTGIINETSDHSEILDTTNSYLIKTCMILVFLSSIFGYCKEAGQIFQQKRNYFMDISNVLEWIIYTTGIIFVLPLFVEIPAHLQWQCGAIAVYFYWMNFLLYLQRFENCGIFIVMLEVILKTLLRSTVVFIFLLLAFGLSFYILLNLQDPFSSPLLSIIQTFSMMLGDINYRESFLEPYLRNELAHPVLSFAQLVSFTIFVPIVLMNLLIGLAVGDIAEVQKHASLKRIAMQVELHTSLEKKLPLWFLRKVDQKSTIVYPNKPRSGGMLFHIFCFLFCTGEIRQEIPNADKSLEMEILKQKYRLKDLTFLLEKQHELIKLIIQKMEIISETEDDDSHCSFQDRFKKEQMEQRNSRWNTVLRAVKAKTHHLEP
Method in brief: (§1)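 Same TRP panel as for the stimulation tests, with FMP dye for TRPC4 and M5 and Fluo8-AM for TRPA1, V1 and M8. Compound applied for 2 min before the channel agonist (TRPC4: 1 μM DAMGO). Inhibition of the agonist response measured on a FlexStation at 32 °C.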

[6] = molecular target: Transient receptor potential cation channel subfamily V member 1 (Homo sapiens) (UniProt Q8NER1); assay: Inhibition of human TRPV1 expressed in HEK293 cells assessed as decrease in capsaicin-evoked increase in intracellular calcium level at 22 uM preincubated for 2 mins followed by capsaicin addition measured for 2.5 mins by Fluo8-AM dye-based fluorescence assay relative to control; method in brief: as §1
Sequence of Transient receptor potential cation channel subfamily V member 1 (Homo sapiens) (Q8NER1 whole entry): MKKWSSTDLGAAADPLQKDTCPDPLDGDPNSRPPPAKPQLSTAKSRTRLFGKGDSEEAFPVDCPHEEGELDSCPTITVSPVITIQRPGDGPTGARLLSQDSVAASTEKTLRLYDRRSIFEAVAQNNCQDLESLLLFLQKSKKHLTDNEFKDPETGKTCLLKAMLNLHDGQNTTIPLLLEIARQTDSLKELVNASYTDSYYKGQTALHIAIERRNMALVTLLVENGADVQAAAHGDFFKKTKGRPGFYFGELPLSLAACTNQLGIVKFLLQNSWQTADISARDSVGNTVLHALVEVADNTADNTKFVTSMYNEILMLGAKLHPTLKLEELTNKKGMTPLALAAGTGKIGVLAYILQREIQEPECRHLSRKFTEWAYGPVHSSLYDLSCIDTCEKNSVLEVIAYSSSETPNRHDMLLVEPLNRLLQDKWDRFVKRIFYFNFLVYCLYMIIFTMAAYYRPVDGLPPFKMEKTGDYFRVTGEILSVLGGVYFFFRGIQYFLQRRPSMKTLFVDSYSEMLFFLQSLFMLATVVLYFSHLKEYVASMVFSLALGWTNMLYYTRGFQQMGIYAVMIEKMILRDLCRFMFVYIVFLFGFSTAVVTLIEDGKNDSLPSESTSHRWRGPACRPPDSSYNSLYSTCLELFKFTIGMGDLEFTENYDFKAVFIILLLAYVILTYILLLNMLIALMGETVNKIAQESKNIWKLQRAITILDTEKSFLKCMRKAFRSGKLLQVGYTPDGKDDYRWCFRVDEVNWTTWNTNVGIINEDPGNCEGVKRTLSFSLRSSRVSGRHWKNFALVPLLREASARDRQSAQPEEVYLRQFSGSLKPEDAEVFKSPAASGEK

CCOC(=O)N1CCC(c2cc(O)n3nc(C)c(-c4ccc(F)cc4)c3n2)CC1
Activity [1]: inactive
Activity [2]: Non-Toxic
Activity [3]: Active

Cc1nn2c(O)cc(C3CCN(C(=O)OCc4ccccc4)CC3)nc2c1-c1ccc(F)cc1
Activity [4]: Active

CCOC(=O)N1CCC(c2cc(O)n3nc(C)c(-c4ccc(C(F)(F)F)cc4)c3n2)CC1
inhibition [5]: < 20%
inhibition [6]: < 20%
